Activity calls are given as the source filed them. The rule behind the calls is not given here.

For orientation: IC50 means the midpoint of a concentration-inhibition curve. High values mean weaker potency in that assay, low ones greater potency in that assay.

For assay [1], the target named is T1, Lethal factor (Bacillus anthracis, UniProt P15917).
T1 sequence (P15917 whole entry): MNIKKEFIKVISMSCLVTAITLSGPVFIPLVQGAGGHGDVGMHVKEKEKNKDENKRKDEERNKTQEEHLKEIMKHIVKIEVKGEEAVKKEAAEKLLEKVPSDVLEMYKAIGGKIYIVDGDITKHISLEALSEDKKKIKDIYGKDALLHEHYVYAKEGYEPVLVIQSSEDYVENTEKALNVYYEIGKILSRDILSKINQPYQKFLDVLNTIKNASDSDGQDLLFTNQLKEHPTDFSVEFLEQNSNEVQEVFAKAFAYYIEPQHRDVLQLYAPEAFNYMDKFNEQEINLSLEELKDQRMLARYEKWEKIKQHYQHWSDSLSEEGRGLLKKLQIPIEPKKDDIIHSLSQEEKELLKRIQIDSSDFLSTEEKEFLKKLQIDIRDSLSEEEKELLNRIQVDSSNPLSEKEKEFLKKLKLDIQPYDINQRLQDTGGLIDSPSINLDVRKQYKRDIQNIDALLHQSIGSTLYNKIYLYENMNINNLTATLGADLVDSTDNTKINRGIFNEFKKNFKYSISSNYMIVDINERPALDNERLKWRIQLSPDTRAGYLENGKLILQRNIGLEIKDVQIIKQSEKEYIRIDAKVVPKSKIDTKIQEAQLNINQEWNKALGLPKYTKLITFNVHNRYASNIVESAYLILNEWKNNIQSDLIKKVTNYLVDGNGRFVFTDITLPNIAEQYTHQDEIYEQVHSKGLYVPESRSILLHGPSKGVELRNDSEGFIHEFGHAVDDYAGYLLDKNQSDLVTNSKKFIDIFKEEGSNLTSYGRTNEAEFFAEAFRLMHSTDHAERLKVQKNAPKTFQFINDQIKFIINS
Description: Inhibition of Bacillus anthracis lethal factor using MCA-KKVYPYPME[dnp]Kamide peptide substrate after 30 mins by FRET assay.

The target of assay [2] is Botulinum neurotoxin type A (Clostridium botulinum) (UniProt P0DPI0). Description: Inhibition of clostridium botulinum BoNT/A light chain assessed as residual activity using SNAP-25 as substrate at 50 uM after 90 mins measured after dialysis by FRET-based assay relative to 6-(4,5-dihydro-1H-imidazol-2-yl)-2-(4-(4-(4,5-dihydro-1H-imidazol-2-yl)phenoxy)phenyl)-1H-indole. In a few lines:
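BoNT/A LC was co-incubated with inhibitor or a DMSO-equivalent control at 37 °C for 90 min. Samples were then dialysed (3,500 MWCO) against 20 mM HEPES pH 7.4, 10% glycerol, 0.05% Tween-20 for 20–24 h at 2–8 °C. Remaining activity was measured by the standard FRET assay.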

Assay [3] addresses T2, Interstitial collagenase (Homo sapiens, UniProt P03956).
T2 sequence (P03956 whole entry): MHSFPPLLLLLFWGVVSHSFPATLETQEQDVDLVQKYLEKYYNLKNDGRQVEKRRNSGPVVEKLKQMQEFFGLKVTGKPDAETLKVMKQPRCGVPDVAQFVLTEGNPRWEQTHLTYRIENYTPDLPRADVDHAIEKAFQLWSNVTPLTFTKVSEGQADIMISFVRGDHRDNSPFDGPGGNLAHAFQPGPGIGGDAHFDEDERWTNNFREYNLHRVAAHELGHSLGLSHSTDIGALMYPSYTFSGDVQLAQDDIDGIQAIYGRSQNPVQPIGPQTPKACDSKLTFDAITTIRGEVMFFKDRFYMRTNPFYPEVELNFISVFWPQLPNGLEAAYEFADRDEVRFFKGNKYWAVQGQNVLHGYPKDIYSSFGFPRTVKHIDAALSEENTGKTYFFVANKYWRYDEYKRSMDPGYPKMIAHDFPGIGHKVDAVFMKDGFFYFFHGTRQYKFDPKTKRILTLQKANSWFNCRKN
Description: Inhibition of human MMP1.

For assay [4], the target named is 72 kDa type IV collagenase (Homo sapiens, UniProt P08253). Description: Inhibition of human MMP2.
Assay [5] addresses Botulinum neurotoxin type A (Clostridium botulinum) (UniProt P0DPI0). The assay is described as follows: Inhibition of Clostridium botulinum BoNT/A light chain-mediated SNAP-25 substrate cleavage preincubated for 15 mins in presence of zinc ion before substrate addition by FRET assay. In a few lines: (§1)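 The potential inactivator (2.5 or 5 mM) was preincubated with compound in the assay mixture for 15 min at 37 °C. 17-mer SNAP-25 substrate and BoNT/A LC were then added, and activity was read in the FRET assay (37 °C, 40 min, ex 398/em 485 nm).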

The target is the same in assay [6]. Description: Inhibition of Clostridium botulinum BoNT/A light chain-mediated SNAP-25 substrate cleavage preincubated for 15 mins in presence of cysteine before substrate addition by FRET assay. In a few lines:
as §1

Assay [7] has as its target Botulinum neurotoxin type A (Clostridium botulinum, UniProt P0DPI0). The assay is described as follows: Inhibition of Clostridium botulinum BoNT/A light chain-mediated SNAP-25 substrate cleavage after 40 mins by FRET assay. In a few lines:
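Recombinant BoNT/A LC at 2 nM was incubated with 20 μM SNAP-25 peptide (AA 187–203, DnpK/daciaC-labelled) for 40 min at 37 °C. Cleaved-substrate fluorescence was read at 485 nm with excitation at 398 nm. IC50 is the compound concentration giving 50% inhibition, averaged over two experiments.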

Chain of Botulinum neurotoxin type A (Clostridium botulinum) (P0DPI0 2-448 limits assumed): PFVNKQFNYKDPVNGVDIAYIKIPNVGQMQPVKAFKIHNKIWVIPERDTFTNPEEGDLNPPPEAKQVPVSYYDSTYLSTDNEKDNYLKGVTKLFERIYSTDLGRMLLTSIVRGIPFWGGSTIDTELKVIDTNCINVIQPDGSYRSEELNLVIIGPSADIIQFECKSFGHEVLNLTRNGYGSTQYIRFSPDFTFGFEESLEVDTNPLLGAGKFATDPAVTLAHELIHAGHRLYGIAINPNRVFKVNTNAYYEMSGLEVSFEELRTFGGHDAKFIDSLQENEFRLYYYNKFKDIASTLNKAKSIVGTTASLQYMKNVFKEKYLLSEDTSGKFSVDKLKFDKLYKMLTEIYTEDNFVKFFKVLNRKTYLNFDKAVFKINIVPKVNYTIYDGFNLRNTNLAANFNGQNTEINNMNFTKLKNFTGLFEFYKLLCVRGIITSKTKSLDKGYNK
Chain of Botulinum neurotoxin type A (P0DPI0 2-448 limits assumed): as above
Chain of 72 kDa type IV collagenase (P08253 whole entry): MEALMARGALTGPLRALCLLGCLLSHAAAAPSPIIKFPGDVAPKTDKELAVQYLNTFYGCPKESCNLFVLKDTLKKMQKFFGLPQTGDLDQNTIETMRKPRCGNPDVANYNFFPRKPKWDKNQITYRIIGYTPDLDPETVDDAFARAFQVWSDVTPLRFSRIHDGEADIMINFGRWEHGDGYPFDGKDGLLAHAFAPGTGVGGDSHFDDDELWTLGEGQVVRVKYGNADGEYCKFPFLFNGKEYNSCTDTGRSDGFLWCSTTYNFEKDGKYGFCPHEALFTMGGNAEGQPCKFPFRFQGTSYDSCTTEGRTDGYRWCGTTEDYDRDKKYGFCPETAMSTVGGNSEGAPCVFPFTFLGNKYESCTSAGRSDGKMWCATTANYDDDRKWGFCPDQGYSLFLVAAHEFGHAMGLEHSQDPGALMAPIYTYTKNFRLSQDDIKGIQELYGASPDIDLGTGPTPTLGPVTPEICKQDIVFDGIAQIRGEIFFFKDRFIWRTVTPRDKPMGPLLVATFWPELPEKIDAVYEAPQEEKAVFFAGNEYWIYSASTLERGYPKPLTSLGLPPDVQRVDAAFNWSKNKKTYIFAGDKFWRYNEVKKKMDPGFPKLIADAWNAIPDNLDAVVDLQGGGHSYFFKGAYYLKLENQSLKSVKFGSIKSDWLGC

Consider `N#C/C(=C\c1ccc(-c2cccs2)s1)c1nc2ccccc2[nH]1`, for which the half-inhibitory concentration (IC50) in assay [1] is > 100 µM; in assay [3], > 100 µM; in assay [4] it was > 100 µM; in assay [7], 26 µM. Besides, the Ratio in assay [2] worked out at 1.13. The inhibition result in assay [5] and in assay [6] was “Active” each time.
As for `COc1ccc(/C=C(\C#N)c2nc3ccccc3[nH]2)cc1I`, the IC50 in assay [1] is 74 µM; in assay [3], > 100 µM; in assay [4], > 100 µM; in assay [7] it was 7.2 µM. Moreover, the Ratio in assay [2] turned out to be 0.99. For the same molecule, the inhibition entry in assay [5] is “Active”. Further, the inhibition entry in assay [6] was “inactive”.

The record behind these values is ChEMBL document CHEMBL1933027, “Time-dependent botulinum neurotoxin serotype A metalloprotease inhibitors” (Bioorg Med Chem, 2011).
